# Calls of active or inactive are those of the source.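 How the source made its calls: active means PAD4 enzyme activity blocked 50% or more; inactive means under 50% inhibition.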
# Molecular target: Protein-arginine deiminase type-4 (Homo sapiens) (UniProt Q9UM07)
# Assay: recombinant human PAD4 activity inhibition – biochemical, BAEE substrate, colorimetric citrulline readout, late-stage follow-up (AID 588559)
# Settings: colorimetric citrulline detection, at 100 µM, active compounds read high
# In short: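 Incubation: 15 min enzyme–compound preincubation, then 15 min BAEE reaction, 37 °C; Test system: recombinant PAD4; Input: 0.2 µM PAD4 enzyme; Benchmarks: DMSO-treated PAD4 as uninhibited reference; Technique: 540 nm absorbance of citrulline after diacetyl monoxime/thiosemicarbazide color development; Reagent: BAEE substrate at 10 mM; Buffer or medium: Tris pH 7.6, Ca2+ and DTT.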
# Protein-arginine deiminase type-4 (Homo sapiens), sequence (Q9UM07 whole entry, looked up): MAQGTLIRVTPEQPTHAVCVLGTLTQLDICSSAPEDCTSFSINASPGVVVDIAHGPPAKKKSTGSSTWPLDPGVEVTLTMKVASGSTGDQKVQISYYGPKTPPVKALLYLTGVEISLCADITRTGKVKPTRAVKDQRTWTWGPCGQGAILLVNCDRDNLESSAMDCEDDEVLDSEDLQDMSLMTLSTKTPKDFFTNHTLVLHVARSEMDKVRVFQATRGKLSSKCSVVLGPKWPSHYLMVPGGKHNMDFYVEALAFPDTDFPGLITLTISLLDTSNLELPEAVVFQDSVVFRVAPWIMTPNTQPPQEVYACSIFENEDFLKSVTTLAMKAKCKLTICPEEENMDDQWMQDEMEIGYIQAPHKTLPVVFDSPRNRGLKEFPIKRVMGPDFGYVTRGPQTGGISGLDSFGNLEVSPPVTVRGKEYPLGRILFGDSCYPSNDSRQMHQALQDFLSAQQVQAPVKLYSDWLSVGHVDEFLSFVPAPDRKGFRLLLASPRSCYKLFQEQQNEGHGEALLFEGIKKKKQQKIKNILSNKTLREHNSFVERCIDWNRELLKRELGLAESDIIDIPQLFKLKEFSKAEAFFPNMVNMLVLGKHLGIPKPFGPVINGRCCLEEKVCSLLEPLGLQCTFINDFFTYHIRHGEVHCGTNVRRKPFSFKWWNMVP
row,Structure (SMILES),inhibition
1,COC1=CC(=O)c2nc(C#N)ccc2C1=O,98%
2,COC1=C(I)C(=O)c2nc(C#N)ccc2C1=O,98%
3,COC(=O)c1nc(C(C)=O)c2[nH]c3ccccc3c2c1C,0% (inactive)
4,COC(=O)c1nc(C(=O)OC)c(NC(C)=O)c(-c2ccccc2Br)c1C,67%
5,COC(=O)c1cccc(-c2ccc3c(n2)C(=O)C(N)=CC3=O)n1,91%
6,COc1ccc2ncccc2c1[N+](=O)[O-],-12% (inactive)
7,COC(=O)c1cccc(-c2ccc3c(n2)C(=O)C(Br)=CC3=O)n1,90%
8,COC(=O)c1nnc(C(=O)OC)c(-c2ccc3ccccc3n2)n1,-21% (inactive)
9,COC(=O)c1cc(-c2ccccc2)c(C(=O)OC)c(-c2ccc3ccccc3n2)n1,-11% (inactive)
10,COC(=O)c1nc(C(=O)OC)c(N)c(-c2ccccc2Br)c1C,9% (inactive)
11,COC(=O)c1nc(-c2ccc3c(n2)C(=O)C(Br)=CC3=O)c2[nH]c3ccccc3c2c1C,0% (inactive)
12,COc1ccc2nc(C#N)ccc2c1[N+](=O)[O-],-13% (inactive)
13,COc1ccc2nc(C#N)ccc2c1,-10% (inactive)
14,O=C(O)c1cccc(-c2ccc3ccc(Br)c(OCc4ccccc4)c3n2)n1,-8% (inactive)
15,COC(=O)c1nnc(C(=O)OC)c(-c2ccc3c([N+](=O)[O-])c(OC)ccc3n2)n1,-12% (inactive)
16,CCOC(=O)c1nc(C(=O)OCC)c(C(=O)OCC)c(-c2ccc(OC)c(OC)c2OCc2ccccc2)c1C,2% (inactive)
17,COC(=O)c1nnc(C(=O)OC)c(-c2ccc3cc(OC)ccc3n2)n1,-2% (inactive)
18,COC(=O)c1cccc(-c2ccc3ccc(Br)c(O)c3n2)n1,27% (inactive)

# Now from value to compound:
row,inhibition,Structure (SMILES)
1,97%,NC1=CC(=O)c2ccc(-c3cc(C(=O)O)ccc3N)nc2C1=O
2,97%,NC1=C(N)C(=O)c2ccccc2C1=O
3,98%,COC1=C(Br)C(=O)c2nc(-c3ccccn3)ccc2C1=O
4,100%,O=C1C=C(Br)C(=O)c2ncccc21
5,99%,COC1=C(N)C(=O)c2ncccc2C1=O
6,88%,NC1=CC(=O)c2ccc(-c3ccccn3)nc2C1=O
7,98%,NC1=CC(=O)c2ccc(-c3cccc(C(=O)O)n3)nc2C1=O
8,97%,O=C1C(Br)=CC(=O)c2ncccc21
9,90%,COC1=C(Br)C(=O)c2ncccc2C1=O
10,98%,NC1=CC(=O)c2cccnc2C1=O
11,98%,O=C1C(O)=C(O)C(=O)c2ncccc21

# Reference: PubChem BioAssay AID588559 (The Scripps Research Institute Molecular Screening Center, 2011)
